{"source": "ChEMBL document CHEMBL1938366", "about": "“Synthesis and biological activity of novel barbituric and thiobarbituric acid derivatives against non-alcoholic fatty liver disease” (Eur J Med Chem, 2011)", "key": {"[1]": {"test_system": "3T3-L1", "assay": "Induction of adipogenesis in mouse 3T3L1 cells assessed as decrease of leptin level at 10 uM after 24 hrs (reference value: 3089.21 +/- 33.37 pg/ml)", "format": "functional"}, "[2]": {"test_system": "3T3-L1", "assay": "Cytotoxicity against mouse 3T3L1 cells assessed as glucose consumption at 10 uM by MTT assay", "format": "cell-based", "conditions": "3t3-l1, 10 µM"}, "[3]": {"test_system": "3T3-L1", "assay": "Induction of adipogenesis in mouse 3T3L1 cells assessed as increase of adiponectin expression at 10 uM after 8 to 12 days relative to control", "format": "functional"}, "[4]": {"test_system": "3T3-L1", "assay": "Induction of adipogenesis in mouse 3T3L1 cells assessed as increase of adiponectin level at 10 uM after 8 to 12 days (reference value: 843.78 +/- 20.61 ng/ml)", "format": "functional"}, "[5]": {"test_system": "HepG2", "assay": "Cytotoxicity against human HepG2 cells assessed as glucose consumption at 10 uM by MTT assay in presence of insulin", "format": "cell-based", "conditions": "hepg2, 10 µM", "summary_of_the_method": "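HepG2 cells; glucose consumption measured with insulin co-present at 0.1 µM. Full procedure given in supplementary data (S3).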"}, "[6]": {"test_system": "HepG2", "assay": "Cytotoxicity against human HepG2 cells assessed as glucose consumption at 10 uM by MTT assay", "format": "cell-based", "conditions": "hepg2, 10 µM"}, "[7]": {"test_system": "Rattus norvegicus", "assay": "Hepatoprotective activity against high fat/high calorie diet-induced non-alcoholic fatty liver disease in Wistar rat assessed as reduction of fat accumulation in liver cells at 50 mg/kg, po qd for 4 weeks by oil red O and H & E staining", "format": "functional, organism-based", "design": "dose 50 mg/kg", "summary_of_the_method": "(§1)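 Male Wistar rats on a high-fat/high-calorie diet were given compound orally at 50 mg/kg once daily for 4 weeks, suspended in Tween 80 and 5% saline. Liver sections were then stained with Oil Red O and H&E and compared against normal-diet and untreated diet-model rats.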"}, "[8]": {"test_system": "Rattus norvegicus", "assay": "Toxicity in high fat/high calorie diet-induced non-alcoholic fatty liver disease Wistar rat model assessed as abnormal behavioral at 50 mg/kg, po qd for 4 weeks", "format": "organism-based", "design": "dose 50 mg/kg, route oral", "conditions": "in vivo, 672 h"}, "[9]": {"test_system": "Rattus norvegicus", "assay": "Hepatoprotective activity against high fat/high calorie diet-induced non-alcoholic fatty liver disease in Wistar rat assessed as decreased visceral fat assessed per 100 gram of body weight at 50 mg/kg, po qd for 4 weeks (reference value: 4.95 +/- 0.95 g/100g BW)", "format": "functional"}, "[10]": {"test_system": "Rattus norvegicus", "assay": "Hepatoprotective activity against high fat/high calorie diet-induced non-alcoholic fatty liver disease in Wistar rat assessed as decreased triglyceride levels at 50 mg/kg, po qd for 4 weeks by radioimmunoassay (reference value: 2.38 +/- 1.20 mM)", "format": "functional"}, "[11]": {"test_system": "Rattus norvegicus", "assay": "Hepatoprotective activity against high fat/high calorie diet-induced non-alcoholic fatty liver disease in Wistar rat assessed as decreased HDL cholesterol levels at 50 mg/kg, po qd for 4 weeks by radioimmunoassay (reference value: 1.20 +/- 0.43 mM)", "format": "functional"}, "[12]": {"test_system": "Rattus norvegicus", "assay": "Hepatoprotective activity against high fat/high calorie diet-induced non-alcoholic fatty liver disease in Wistar rat assessed as serum adiponectin levels at 50 mg/kg, po qd for 4 weeks (reference value: 10.49 +/- 2.59 ng/ml)", "format": "functional"}, "[13]": {"test_system": "Rattus norvegicus", "assay": "Toxicity in high fat/high calorie diet-induced non-alcoholic fatty liver disease Wistar rat model assessed as physiological signs of toxicity at 50 mg/kg, po qd for 4 weeks", "format": "organism-based", "design": "dose 50 mg/kg, route oral", "conditions": "in vivo, 672 h"}, "[14]": {"test_system": "Rattus norvegicus", "assay": "Hepatoprotective activity against high fat/high calorie diet-induced non-alcoholic fatty liver disease in Wistar rat assessed as decreased ALT levels at 50 mg/kg, po qd for 4 weeks (reference value: 47.52 +/- 4.98 u/l)", "format": "functional"}, "[15]": {"test_system": "Rattus norvegicus", "assay": "Hepatoprotective activity against high fat/high calorie diet-induced non-alcoholic fatty liver disease in Wistar rat assessed as decreased liver weight at 50 mg/kg, po qd for 4 weeks (reference value: 21.4 +/- 3.1 g)", "format": "functional"}, "[16]": {"test_system": "Rattus norvegicus", "assay": "Hepatoprotective activity against high fat/high calorie diet-induced non-alcoholic fatty liver disease in Wistar rat assessed as decrease in liver/body weight ratio at 50 mg/kg, po qd for 4 weeks (reference value: 4.95 %)", "format": "functional", "design": "scale not given: the % may be the effect or the level left"}, "[17]": {"test_system": "Rattus norvegicus", "assay": "Hepatoprotective activity against high fat/high calorie diet-induced non-alcoholic fatty liver disease in Wistar rat assessed as HOMA-IR levels at 50 mg/kg, po qd for 4 weeks (reference value: 15.31 +/- 0.22)", "format": "functional"}, "[18]": {"test_system": "Rattus norvegicus", "assay": "Hepatoprotective activity against high fat/high calorie diet induced NAFLD in Wistar rat assessed as restoration of liver cells at 50 mg/kg, po qd for 4 weeks by oil red O and H & E staining", "format": "functional, organism-based", "design": "dose 50 mg/kg", "summary_of_the_method": "as §1"}, "[19]": {"test_system": "Rattus norvegicus", "assay": "Hepatoprotective activity against high fat/high calorie diet-induced non-alcoholic fatty liver disease in Wistar rat assessed as insulin at 50 mg/kg, po qd for 4 weeks (reference value: 36.32 +/- 2.97 uU/ml)", "format": "functional"}, "[20]": {"test_system": "Rattus norvegicus", "assay": "Hepatoprotective activity against high fat/high calorie diet-induced non-alcoholic fatty liver disease in Wistar rat assessed as serum leptin levels at 50 mg/kg, po qd for 4 weeks (reference value: 7.59 +/- 2.36 ng/ml)", "format": "functional"}, "[21]": {"test_system": "Rattus norvegicus", "assay": "Hepatoprotective activity against high fat/high calorie diet-induced non-alcoholic fatty liver disease in Wistar rat assessed as decreased body weight at 50 mg/kg, po qd for 4 weeks (reference value: 431 +/- 19.4 g)", "format": "functional"}, "[22]": {"test_system": "Rattus norvegicus", "assay": "Hepatoprotective activity against high fat/high calorie diet-induced non-alcoholic fatty liver disease in Wistar rat assessed as decreased LDL cholesterol levels at 50 mg/kg, po qd for 4 weeks by radioimmunoassay (reference value: 0.97 +/- 0.31 mM)", "format": "functional"}, "[23]": {"test_system": "Rattus norvegicus", "assay": "Hepatoprotective activity against high fat/high calorie diet-induced non-alcoholic fatty liver disease in Wistar rat assessed as decreased FBS at 50 mg/kg, po qd for 4 weeks by radioimmunoassay (reference value: 9.23 +/- […] mM)", "format": "functional"}}, "note": "Active and inactive are the calls of the source. The calls are words filed in the database; no cut-off is given here.", "data": [{"compound": "Cc1ccc(NC(=O)COc2ccc(C=C3C(=O)NC(=S)NC3=O)cc2)nc1", "values": [{"measurement": "Activity", "setting": "[1]", "result": 1514.81, "unit": "pg/mL"}, {"measurement": "Activity", "setting": "[2]", "result": "Non-toxic"}, {"measurement": "Activity", "setting": "[3]", "result": 146.94, "unit": "%"}, {"measurement": "Activity", "setting": "[4]", "result": 1239.44, "unit": "ng/mL"}]}, {"compound": "CN(CCOc1ccc(CC2SC(=O)NC2=O)cc1)c1ccccn1", "note": "(stereo not drawn) [ROSIGLITAZONE]", "values": [{"measurement": "Activity", "setting": "[5]", "result": 29.41, "unit": "%"}, {"measurement": "Activity", "setting": "[1]", "result": 1773.67, "unit": "pg/mL"}, {"measurement": "Activity", "setting": "[6]", "result": 15.58, "unit": "%"}, {"measurement": "Activity", "setting": "[3]", "result": 157.31, "unit": "%"}, {"measurement": "Activity", "setting": "[4]", "result": 1324.73, "unit": "ng/mL"}]}, {"compound": "O=C(COc1ccc(C=C2C(=O)NC(=O)NC2=O)cc1)Nc1ccccc1", "values": [{"measurement": "Activity", "setting": "[1]", "result": 1856.32, "unit": "pg/mL"}, {"measurement": "Activity", "setting": "[2]", "result": "Non-toxic"}, {"measurement": "Activity", "setting": "[3]", "result": 135.18, "unit": "%"}, {"measurement": "Activity", "setting": "[4]", "result": 1111.73, "unit": "ng/mL"}]}, {"compound": "O=C(COc1ccc(C=C2C(=O)NC(=O)NC2=O)cc1)Nc1ccccn1", "values": [{"measurement": "Activity", "setting": "[7]", "result": "Active"}, {"measurement": "Activity", "setting": "[8]", "result": "Non-toxic"}, {"measurement": "Activity", "setting": "[1]", "result": 1271.98, "unit": "pg/mL"}, {"measurement": "Activity", "setting": "[2]", "result": "Non-toxic"}, {"measurement": "Activity", "setting": "[9]", "result": 3.98, "unit": "g"}, {"measurement": "Activity", "setting": "[10]", "result": 1.02, "unit": "mM"}, {"measurement": "Activity", "setting": "[11]", "result": 1.11, "unit": "mM"}, {"measurement": "Activity", "setting": "[12]", "result": 12.53, "unit": "µg/mL"}, {"measurement": "Activity", "setting": "[3]", "result": 180.32, "unit": "%"}, {"measurement": "Activity", "setting": "[13]", "result": "Non-toxic"}, {"measurement": "Activity", "setting": "[14]", "result": 33.06, "unit": "U/L"}, {"measurement": "Activity", "setting": "[15]", "result": 16, "unit": "g"}, {"measurement": "Activity", "setting": "[16]", "result": 4.34, "unit": "%"}, {"measurement": "Activity", "setting": "[17]", "result": 7.03}, {"measurement": "Activity", "setting": "[18]", "result": "Active"}, {"measurement": "Activity", "setting": "[19]", "result": 33.43, "unit": "uU/ml"}, {"measurement": "Activity", "setting": "[20]", "result": 6, "unit": "ng/mL"}, {"measurement": "Activity", "setting": "[21]", "result": 360.5, "unit": "g"}, {"measurement": "Activity", "setting": "[22]", "result": 0.18, "unit": "mM"}, {"measurement": "Activity", "setting": "[23]", "result": 4.73, "unit": "mM"}, {"measurement": "Activity", "setting": "[4]", "result": 1639.61, "unit": "ng/mL"}]}, {"compound": "O=C(COc1ccc(C=C2C(=O)NC(=O)NC2=O)cc1)Nc1ccc(F)c(F)c1", "values": [{"measurement": "Activity", "setting": "[1]", "result": 1571.98, "unit": "pg/mL"}, {"measurement": "Activity", "setting": "[2]", "result": "Non-toxic"}, {"measurement": "Activity", "setting": "[3]", "result": 143.8, "unit": "%"}, {"measurement": "Activity", "setting": "[4]", "result": 1322.02, "unit": "ng/mL"}]}]}
